For orientation: pIC50 means −log10 of the IC50, conventionally taken in molar units.

These results are taken from ChEMBL document CHEMBL5370586 (J Nat Prod, 2023).

Data set [1] relates to DU-145. The experiment in a line: Induction of cell cycle arrest in human DU-145 cells assessed as arrest in G2/M phase by measuring reduction in CDK1 protein expression at IC50 concentration incubated for 48 hrs by Western blotting analysis. Type of data set: functional, cell-based. The gist of the method:
(§1)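 DU145 or PC-3 cells seeded at 5 × 10^4 per well and given CBD for 48 h. Lysed in ice-cold RIPA with protease/phosphatase inhibitor; 40 μg protein per lane, SDS-PAGE, PVDF transfer, milk block. Primary antibodies overnight at 4 °C, then HRP secondary 1 h at room temperature, chemiluminescence. Densitometry normalised to loading control, then to vehicle; at least three experiments.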
For orientation: Immunoblotting shows a protein as a band on a membrane.

In data set [2] the test system is PC-3. The experiment in a line: Induction of apoptosis in human PC-3 cells assessed as early apoptotic cells at 1 to 10 uM incubated for 72 hrs by YO-PRO and propidium iodide staining based high content imaging fluorescence microscopic analysis. The settings on record: dose 1-10 µM. Type of data set: functional, cell-based. The gist of the method:
(§2)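 DU145 or PC-3 cells seeded at 2 × 10^3 per well and given CBD at 1, 5 or 10 μM with serum for 72 h; staurosporine as positive control. Stained 30 min with Hoechst 33342 (1:5000), YO-PRO-1 (1:1000) and PI (1:1000). High-content imaging with a 63× water objective. Hoechst gave confluency, nucleus area and circularity; YO-PRO/PI gave healthy, early and late apoptotic fractions.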

Data set [3] relates to DU-145. Put plainly: Antiproliferative activity against human DU-145 cells assessed as reduction in cell confluency at 5 to 10 uM measured after 72 hrs by Hoechst 33342 staining based high content imaging fluorescence microscopic analysis. Type of data set: functional. The settings on record: dose 5-10 µM. In a few lines:
as §2

Data set [4] deals with PC-3. Put plainly: Antiproliferative activity against human PC-3 cells assessed as reduction in cell viability incubated for 72 hrs in presence of LPI by MTT assay. Type of data set: functional, cell-based. The gist of the method:
(§3)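 DU145 or PC-3 cells pretreated 1 h with SR141716 (CB1 antagonist), SR144528 (CB2 antagonist), capsazepine (TRPV1 antagonist) or LPI (GPR55 agonist), then given CBD for 72 h. MTT read-out as % of vehicle. Compared with CBD alone by t-test; at least three independent experiments.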

Data set [5] has as its target Serine/threonine-protein kinase AKT (Homo sapiens) (UniProt P31751+Q9Y243+P31749). Put plainly: Inhibition of AKT phosphorylation in human PC-3 cells at IC50 concentration incubated for 48 hrs by Western blot analysis. Type of data set: cell-based. In a few lines:
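Cells seeded at 5 × 10^4 per well and treated 48 h with an IC50 dose of CBD in DU145 or PC-3. Lysed in ice-cold RIPA with protease/phosphatase inhibitor. 40 μg protein per lane on SDS-PAGE, then PVDF. Probed overnight at 4 °C for phospho-AKT and total AKT, HRP detection. Densitometry normalised to loading control, then to vehicle. Mean ± SD, ≥3 experiments, t-test.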

Data set [6] has as its system DU-145. The experiment in a line: Induction of cell death in human DU-145 cells assessed as reduction in cell nucleus circularity at 1 to 10 uM measured after 72 hrs by Hoechst 33342 staining based high content imaging fluorescence microscopic analysis. The settings on record: dose 1-10 µM. Type of data set: functional. The gist of the method:
as §2

The subject of data set [7] is PC-3. Put plainly: Induction of cell cycle arrest in human PC-3 cells assessed as arrest in G2/M phase by measuring reduction in CDK1 protein expression at IC50 concentration incubated for 48 hrs by Western blotting analysis. Type of data set: functional, cell-based. The gist of the method:
as §1

The subject of data set [8] is PC-3. Put plainly: Induction of cell cycle arrest in human PC-3 cells assessed as arrest in G2/M phase by measuring reduction in CDK7 protein expression at IC50 concentration incubated for 48 hrs by Western blotting analysis. Type of data set: functional, cell-based. The gist of the method:
as §1

Data set [9] deals with PC-3. Put plainly: Induction of cell death in human PC-3 cells assessed as reduction in cell nucleus circularity at 1 to 10 uM measured after 72 hrs by Hoechst 33342 staining based high content imaging fluorescence microscopic analysis. Type of data set: functional. The settings on record: dose 1-10 µM. The gist of the method:
as §2

The test system of data set [10] is DU-145. The experiment in a line: Antiproliferative activity against human DU-145 cells assessed as reduction in cell count at IC50 concentration incubated for 48 hrs by flow cytometry analysis. Type of data set: functional, cell-based. In a few lines:
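Six-well seeding at 4 × 10^4 (DU145) or 3 × 10^4 (PC-3) cells per well; CBD for 48 h. Supernatant and trypsinised adherent cells pooled and resuspended in ice-cold PBS. Cells counted by flow cytometry with forward/side scatter gating; at least three independent experiments.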

Data set [11] relates to DU-145. Put plainly: Induction of apoptosis in human DU-145 cells assessed as early apoptotic cells at 1 to 10 uM incubated for 72 hrs by YO-PRO and propidium iodide staining based high content imaging fluorescence microscopic analysis. The settings on record: dose 1-10 µM. Type of data set: functional, cell-based. The gist of the method:
as §2

In data set [12] the test system is DU-145. The experiment in a line: Induction of cell cycle arrest in human DU-145 cells assessed as arrest in G1/S phase by measuring reduction in CDK2 protein expression at IC50 concentration incubated for 48 hrs by Western blotting analysis. Type of data set: functional, cell-based. The gist of the method:
as §1

A further data set deals with PWR-1E. The experiment in a line: Induction of cell death in human PWR-1E cells assessed as reduction in nucleus circularity at 1 to 10 uM incubated for 72 hrs by Hoechst 33342 staining based high-content fluorescence microscopy. Type of data set: toxicity. The settings on record: dose 1-10 µM.
For data set [13], the system named is PC-3. The experiment in a line: Inhibition of cell invasion in human PC-3 cells incubated for 48 hrs by crystal violet staining based microscopic analysis relative to control. Type of data set: functional.
Data set [14] concerns PC-3. The experiment in a line: Antiproliferative activity against human PC-3 cells assessed as reduction in cell colonies incubated for 48 hrs detached and reseeded without compound and measured after 7 days by glutaraldehyde/crystal violet staining based clonogenic assay relative to control. More on the design: scale not given: the % may be the effect or the level left. Type of data set: functional. In a few lines: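 PC-3 cells left to adhere 24 h, then treated 48 h. Detached and reseeded at 500 cells per well without drug, then grown 7 days at 37 °C, 5% CO2, with medium changed every 2–3 days. Colonies fixed and stained with glutaraldehyde/crystal violet and counted.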

Data set [15] relates to PC-3. Put plainly: Induction of apoptosis in human PC-3 cells assessed as late apoptotic cells at 1 to 10 uM incubated for 72 hrs by YO-PRO and propidium iodide staining based high content imaging fluorescence microscopic analysis. Type of data set: functional, cell-based. The settings on record: dose 1-10 µM. In a few lines: as §2
The subject of data set [16] is PC-3. The experiment in a line: Antiproliferative activity against human PC-3 cells assessed as reduction in cell confluency at 10 uM measured after 72 hrs by Hoechst 33342 staining based high content imaging fluorescence microscopic analysis. Type of data set: functional. In a few lines: as §2
For data set [17], the system named is DU-145. The experiment in a line: Induction of cell cycle arrest in human DU-145 cells assessed as arrest in G1/S phase by measuring reduction in cyclin D3 protein expression at IC50 concentration incubated for 48 hrs by Western blotting analysis relative to control. More on the design: scale not given: the % may be the effect or the level left. Type of data set: functional. The gist of the method: as §1

Data set [18] has as its system DU-145. The experiment in a line: Induction of cell cycle arrest in human DU-145 cells assessed as arrest in G1/S phase by measuring reduction in CDK4 protein expression at IC50 concentration incubated for 48 hrs by Western blotting analysis. Type of data set: functional, cell-based. The gist of the method:
as §1

Data set [19] deals with PC-3. The experiment in a line: Antiproliferative activity against human PC3 cells assessed as reduction in cell viability incubated for 72 hrs in serum deprivation condition by MTT assay. Type of data set: functional, cell-based. The settings on record: PC-3, 72 h. In a few lines: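 Cells seeded at 1 × 10^3 (DU145, PC-3), 6 × 10^3 (LNCaP), 2 × 10^3 (PWR-1E) or 4.5 × 10^3 (RWPE-1) per well and left to adhere 24 h. CBD (0–100 μM) then given for 72 h in serum-free medium. MTT added for 3 h at 37 °C, formazan dissolved in DMSO, absorbance read at 570 nm. Viability is % of vehicle; IC50 by nonlinear regression; at least three independent experiments.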
(In general: Tetrazolium assays rely on reduction of a dye to a coloured formazan, in cell work by metabolically active cells.)

For data set [20], the system named is DU-145. Put plainly: Antiproliferative activity against human DU-145 cells assessed as reduction in cell viability incubated for 72 hrs in presence of LPI by MTT assay. Type of data set: functional, cell-based. The gist of the method:
as §3

The subject of data set [21] is PC-3. The experiment in a line: Anti-invasive activity against human PC-3 cells assessed as reduction in MMP-3 protein secretion incubated for 48 hrs by ELISA analysis. Type of data set: functional, cell-based. For orientation: In an ELISA, binding on a coated surface is turned into a signal by an enzyme label.

pIC50: −log10 of the molar value. Active and inactive are the calls of the source. The calls are words filed in the database; no cut-off is given here.

Serine/threonine-protein kinase AKT (Homo sapiens), sequence (P31749 whole entry, looked up): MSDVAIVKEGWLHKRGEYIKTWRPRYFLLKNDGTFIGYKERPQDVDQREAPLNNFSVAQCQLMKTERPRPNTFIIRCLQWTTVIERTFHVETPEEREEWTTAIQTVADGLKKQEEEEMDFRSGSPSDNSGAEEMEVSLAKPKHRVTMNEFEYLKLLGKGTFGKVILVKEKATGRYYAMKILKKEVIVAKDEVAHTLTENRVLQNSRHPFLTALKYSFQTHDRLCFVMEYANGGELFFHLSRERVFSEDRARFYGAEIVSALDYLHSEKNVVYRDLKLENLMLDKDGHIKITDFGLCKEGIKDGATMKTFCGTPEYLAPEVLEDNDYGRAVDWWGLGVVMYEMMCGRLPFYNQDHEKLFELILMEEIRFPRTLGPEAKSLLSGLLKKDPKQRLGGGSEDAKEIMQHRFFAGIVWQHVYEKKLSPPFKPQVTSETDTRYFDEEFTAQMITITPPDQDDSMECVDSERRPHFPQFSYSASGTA
Serine/threonine-protein kinase AKT (Homo sapiens), sequence (P31751 whole entry, looked up): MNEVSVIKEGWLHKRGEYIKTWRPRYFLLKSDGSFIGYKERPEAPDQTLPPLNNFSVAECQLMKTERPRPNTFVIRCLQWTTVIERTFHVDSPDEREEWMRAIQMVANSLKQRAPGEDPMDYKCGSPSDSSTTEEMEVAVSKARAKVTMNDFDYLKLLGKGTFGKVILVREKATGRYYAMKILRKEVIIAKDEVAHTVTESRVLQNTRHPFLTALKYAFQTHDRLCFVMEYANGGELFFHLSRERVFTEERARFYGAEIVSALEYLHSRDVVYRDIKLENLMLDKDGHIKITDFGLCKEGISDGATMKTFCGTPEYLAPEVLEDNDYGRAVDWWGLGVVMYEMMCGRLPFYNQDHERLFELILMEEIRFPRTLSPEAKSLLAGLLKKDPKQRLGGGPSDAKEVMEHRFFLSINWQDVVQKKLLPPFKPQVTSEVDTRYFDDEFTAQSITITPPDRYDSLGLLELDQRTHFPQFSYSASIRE
Serine/threonine-protein kinase AKT (Homo sapiens), sequence (Q9Y243 whole entry, looked up): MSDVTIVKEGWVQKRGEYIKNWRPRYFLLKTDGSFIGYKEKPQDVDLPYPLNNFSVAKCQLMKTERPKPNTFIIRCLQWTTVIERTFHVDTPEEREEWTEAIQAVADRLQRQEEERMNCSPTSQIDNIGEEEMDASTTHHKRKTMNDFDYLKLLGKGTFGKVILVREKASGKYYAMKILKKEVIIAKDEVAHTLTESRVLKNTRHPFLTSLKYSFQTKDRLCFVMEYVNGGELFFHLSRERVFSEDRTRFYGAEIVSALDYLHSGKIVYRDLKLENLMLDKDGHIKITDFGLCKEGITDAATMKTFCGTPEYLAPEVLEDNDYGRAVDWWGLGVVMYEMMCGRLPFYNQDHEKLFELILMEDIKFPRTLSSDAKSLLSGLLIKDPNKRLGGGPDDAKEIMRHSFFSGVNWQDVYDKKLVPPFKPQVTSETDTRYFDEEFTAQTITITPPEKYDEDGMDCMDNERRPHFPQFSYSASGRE

`C=C(C)[C@@H]1CCC(C)=C[C@H]1c1c(O)cc(CCCCC)cc1O` [CANNABIDIOL]: the result in the data set on DU-145 [1], in the data set on DU-145 [3], in the data set with PC-3 [4], in the data set on PC-3 [7], in the data set on DU-145 [10] and with DU-145 [12] was Active. Further, the result with PC-3 [16], in the data set on DU-145 [18] and with DU-145 [20] was Active. Further, the result in the data set on PC-3 [2], in the data set on DU-145 [6], with PC-3 [8], in the data set on PC-3 [9], with DU-145 [11] and with PC-3 [15] was inactive. Also, the outcome in the data set on PC-3 [21] was inactive. Besides, in data set [5], the inhibition entry is “inactive”. For the same molecule, the results for the Activity entry in the data set with PWR-1E, in the data set with PC-3 [14] and in the data set with DU-145 [17] were “Toxic”, roughly 25% and roughly 20%, respectively. Besides, the “inhibition (INH)” value in the data set with PC-3 [13] was roughly 30%. In addition, the negative logarithm of the IC50 (pIC50) in the data set with PC-3 [19] is 5.54.
